Measurements taken from ChEMBL document CHEMBL2396650, “A potent small-molecule inhibitor of the MDM2-p53 interaction (MI-888) achieved complete and durable tumor regression in mice” (J Med Chem, 2013).
Calls of active or inactive are those of the source. The rule behind the calls is not given here.

Experiments:
Liver microsomes [1] = assay: Half life in human liver microsomes; format: ADME, Microsome
Summary of the method: (§1)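 Half-life determined by incubation in mouse, rat and human liver microsomes; T1/2 in minutes.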

Liver microsomes [2] = assay: Half life in rat liver microsomes; format: ADME, Microsome; summary of the method: as §1
Liver = assay: Half life in mouse liver microsomes; format: ADME, Microsome; summary of the method: as §1
Mus musculus [3] = assay: Toxicity in mouse xenografted with human RS4:11 cells assessed as sign of toxicity at 100 to 200 mg/kg, po qd after 3 weeks; format: organism-based, RS4:11 cell; set-up: dose 100-200 mg/kg, route oral; conditions: in vivo, 504 h
Summary of the method: (§2)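 RS4;11 acute leukemia xenografts in mice; dosing began when tumors averaged 150 mm3. Oral gavage of 100 or 200 mg/kg once daily for 3 weeks. Tumor volume tracked during and after dosing; body weight and signs of toxicity monitored throughout.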

Mus musculus [4] = assay: Toxicity in SCID mouse xenografted with human SJSA1 cells assessed as sign of toxicity at 10 to 100 mg/kg, po qd measured after 2 weeks; format: organism-based, SJSA-1; set-up: dose 10-100 mg/kg, route oral; conditions: in vivo, 336 h
SJSA-1 [5] = assay: Antitumor activity against human SJSA1 cells xenografted in SCID mouse assessed as tumor growth inhibition at 100 mg/kg, po qd administered for 2 weeks measured after 10 days; format: functional, organism-based; set-up: dose 100 mg/kg
Mus musculus [6] = assay: Toxicity in mouse xenografted with human RS4:11 cells assessed as body weight loss at 100 to 200 mg/kg, po qd after 3 weeks; format: organism-based, RS4:11 cell; set-up: dose 100-200 mg/kg, route oral; conditions: in vivo, 504 h; summary of the method: as §2
RS4-11 = assay: Antitumor activity against human RS4:11 cells xenografted in mouse assessed as tumor regression at 200 mg/kg, po qd administered for 3 weeks measured after 26 days; format: functional, organism-based; set-up: dose 200 mg/kg; summary of the method: as §2
[7] = Antitumor activity against human RS4:11 cells xenografted in mouse assessed as tumor growth inhibition at 100 mg/kg, po qd administered for 3 weeks measured after 4 days relative to vehicle-treated control; format: functional; conditions: read-out: TGI; summary of the method: as §2
[8] = Antitumor activity against human RS4:11 cells xenografted in mouse assessed as tumor growth inhibition at 200 mg/kg, po qd administered for 3 weeks measured after 4 days relative to vehicle-treated control; format: functional; conditions: read-out: TGI; summary of the method: as §2
SJSA-1 [9] = assay: Induction of apoptosis in human SJSA1 cells xenografted in SCID mouse assessed as caspase-3 cleavage at 100 mg/kg, po measured at 24 hrs by Western blot analysis; format: functional, organism-based; set-up: dose 100 mg/kg
SJSA-1 [10] = assay: Induction of apoptosis in human SJSA1 cells xenografted in SCID mouse assessed as PARP cleavage at 100 mg/kg, po measured at 24 hrs by Western blot analysis; format: functional, organism-based; set-up: dose 100 mg/kg
SJSA-1 [11] = assay: Induction of apoptosis in human SJSA1 cells xenografted in SCID mouse assessed as caspase-3 cleavage at 100 mg/kg, po measured at 1 to 6 hrs by Western blot analysis; format: functional, organism-based; set-up: dose 100 mg/kg
SJSA-1 [12] = assay: Induction of apoptosis in human SJSA1 cells xenografted in SCID mouse assessed as PARP cleavage at 100 mg/kg, po measured at 1 to 6 hrs by Western blot analysis; format: functional, organism-based; set-up: dose 100 mg/kg
SJSA-1 [13] = assay: Antitumor activity against human SJSA1 cells xenografted in SCID mouse assessed as upregulation of MDM2 expression in tumor at 100 mg/kg, po measured at 24 hrs by Western blot analysis; format: functional, organism-based; set-up: dose 100 mg/kg
SJSA-1 [14] = assay: Antitumor activity against human SJSA1 cells xenografted in SCID mouse assessed as upregulation of p21 expression in tumor at 100 mg/kg, po measured at 24 hrs by Western blot analysis; format: functional, organism-based; set-up: dose 100 mg/kg
SJSA-1 [15] = assay: Antitumor activity against human SJSA1 cells xenografted in SCID mouse assessed as upregulation of p53 expression in tumor at 100 mg/kg, po measured at 24 hrs by Western blot analysis; format: functional, organism-based; set-up: dose 100 mg/kg
SJSA-1 [16] = assay: Antitumor activity against human SJSA1 cells xenografted in SCID mouse assessed as upregulation of MDM2 expression in tumor at 100 mg/kg, po measured at 3 to 6 hrs by Western blot analysis; format: functional, organism-based; set-up: dose 100 mg/kg
SJSA-1 [17] = assay: Antitumor activity against human SJSA1 cells xenografted in SCID mouse assessed as upregulation of p21 expression in tumor at 100 mg/kg, po measured at 3 to 6 hrs by Western blot analysis; format: functional, organism-based; set-up: dose 100 mg/kg
Mus musculus [18] = assay: Toxicity in SCID mouse xenografted with human SJSA1 cells assessed as body weight loss at 10 to 100 mg/kg, po qd measured after 2 weeks; format: organism-based, SJSA-1; set-up: dose 10-100 mg/kg, route oral; conditions: in vivo, 336 h
SJSA-1 [19] = assay: Antitumor activity against human SJSA1 cells xenografted in SCID mouse assessed as upregulation of p53 expression in tumor at 100 mg/kg, po measured at 3 to 6 hrs by Western blot analysis; format: functional, organism-based; set-up: dose 100 mg/kg
SJSA-1 [20] = assay: Antitumor activity against human SJSA1 cells xenografted in SCID mouse assessed as tumor regression at 100 mg/kg, po qd administered for 2 weeks measured for 60 days; format: functional, organism-based; set-up: dose 100 mg/kg
SJSA-1 [21] = assay: Antitumor activity against human SJSA1 cells xenografted in SCID mouse assessed as tumor growth inhibition at 100 mg/kg, po qd administered for 2 weeks measured after 5 days relative to vehicle-treated control; format: functional; conditions: read-out: TGI
SJSA-1 [22] = assay: Antitumor activity against human SJSA1 cells xenografted in SCID mouse assessed as tumor growth inhibition at 30 mg/kg, po qd measured after 2 weeks; format: functional, organism-based; set-up: dose 30 mg/kg
SJSA-1 [23] = assay: Antitumor activity against human SJSA1 cells xenografted in SCID mouse assessed as tumor growth inhibition at 10 mg/kg, po qd measured after 2 weeks; format: functional, organism-based; set-up: dose 10 mg/kg
Rattus norvegicus [24] = assay: Half life in Sprague-Dawley rat at 25 mg/kg, po; format: ADME, organism-based; set-up: dose 25 mg/kg, route oral; conditions: in vivo
Rattus norvegicus [25] = assay: AUC (0 to t) in Sprague-Dawley rat at 25 mg/kg, po; format: ADME, organism-based, Plasma; set-up: dose 25 mg/kg, route oral; conditions: in vivo
Rattus norvegicus [26] = assay: Cmax in Sprague-Dawley rat at 25 mg/kg, po; format: ADME, organism-based; set-up: dose 25 mg/kg, route oral; conditions: in vivo

CC(C)(C)C[C@@H]1N[C@@H](C(=O)N[C@H]2CC[C@H](O)C2)[C@H](c2cccc(Cl)c2F)[C@]12C(=O)Nc1cc(Cl)ccc12
t1/2 (Liver microsomes [1]): 0.918 h | t1/2 (Liver microsomes [2]): 0.352 h | t1/2 (Liver): > 1 h

CC(C)(C)C[C@@H]1N[C@@H](C(=O)N[C@H]2C[C@H](O)C2)[C@H](c2cccc(Cl)c2F)[C@]12C(=O)Nc1cc(Cl)ccc12
t1/2 (Liver microsomes [1]): 0.902 h | t1/2 (Liver microsomes [2]): 0.318 h | t1/2 (Liver): > 1 h

CC(C)(C)C[C@@H]1N[C@@H](C(=O)N[C@H]2C[C@@](C)(O)C2)[C@H](c2cccc(Cl)c2F)[C@]12C(=O)Nc1cc(Cl)ccc12
Activity (Mus musculus [3]): Non-toxic | Activity (Mus musculus [4]): Non-toxic | TGI (SJSA-1 [5]): Active | Activity (Mus musculus [6]): Non-toxic | Activity (RS4-11): Active | inhibition in vivo at 100 mg/kg [7]: 61% | inhibition in vivo at 200 mg/kg [8]: 80% | Activity (SJSA-1 [9]): Active | Activity (SJSA-1 [10]): Active | Activity (SJSA-1 [11]): inactive | Activity (SJSA-1 [12]): inactive | Activity (SJSA-1 [13]): inactive | Activity (SJSA-1 [14]): inactive | Activity (SJSA-1 [15]): inactive | Activity (SJSA-1 [16]): Active | Activity (SJSA-1 [17]): Active | Activity (Mus musculus [18]): Non-toxic | Activity (SJSA-1 [19]): Active | Activity (SJSA-1 [20]): Active | inhibition in vivo at 100 mg/kg (SJSA-1 [21]): > 70% | TGI (SJSA-1 [22]): Active | TGI (SJSA-1 [23]): inactive | t1/2 (Rattus norvegicus [24]): 3.2 h | AUCt (Rattus norvegicus [25]): 14900 ng·h/mL | Cmax (Rattus norvegicus [26]): 1726 ng/mL | t1/2 (Liver microsomes [2]): > 1 h | t1/2 (Liver): > 1 h

CC(C)(C)C[C@@H]1N[C@@H](C(=O)NCC[C@H](O)CO)[C@H](c2cccc(Cl)c2F)[C@]12C(=O)Nc1cc(Cl)ccc12
t1/2 (Rattus norvegicus [24]): 3.4 h | AUCt (Rattus norvegicus [25]): 2140 ng·h/mL | Cmax (Rattus norvegicus [26]): 675 ng/mL | t1/2 (Liver microsomes [1]): > 1 h | t1/2 (Liver microsomes [2]): 0.272 h | t1/2 (Liver): > 1 h

CC(C)(C)C[C@@H]1N[C@@H](C(=O)N[C@H]2CC[C@@H](O)C2)[C@H](c2cccc(Cl)c2F)[C@]12C(=O)Nc1cc(Cl)ccc12
t1/2 (Liver microsomes [1]): 0.067 h | t1/2 (Liver microsomes [2]): 0.0633 h | t1/2 (Liver): 0.025 h

CC(C)(C)C[C@@H]1N[C@@H](C(=O)NCC(C)(C)O)[C@H](c2cccc(Cl)c2F)[C@]12C(=O)Nc1cc(Cl)ccc12
t1/2 (Liver microsomes [1]): > 1 h | t1/2 (Liver microsomes [2]): > 1 h | t1/2 (Liver): > 1 h

CC(C)(C)C[C@@H]1N[C@@H](C(=O)N[C@H]2C[C@](C)(O)C2)[C@H](c2cccc(Cl)c2F)[C@]12C(=O)Nc1cc(Cl)ccc12
t1/2 (Liver microsomes [1]): > 1 h

CC(C)(C)C[C@@H]1N[C@@H](C(=O)N[C@H]2C[C@@H](O)C2)[C@H](c2cccc(Cl)c2F)[C@]12C(=O)Nc1cc(Cl)ccc12
t1/2 (Liver microsomes [1]): 0.513 h | t1/2 (Liver microsomes [2]): 0.368 h | t1/2 (Liver): 0.343 h

CC(C)(C)C[C@H]1N[C@@H](C(=O)NCC[C@H](O)CO)[C@H](c2cccc(Cl)c2)[C@@]12C(=O)Nc1cc(Cl)c(F)cc12
t1/2 (Liver microsomes [1]): > 1 h | t1/2 (Liver microsomes [2]): 0.337 h | t1/2 (Liver): > 1 h
